The results in this text go back to ChEMBL document CHEMBL4680165, “β-Lactams with antiproliferative and antiapoptotic activity in breast and chemoresistant colon cancer cells” (Eur J Med Chem, 2020).

One data set concerns HT-29. In words: Antiproliferative activity against human HT-29 cells assessed as reduction in cell viability after 72 hrs by alamar blue assay. Format: functional, cell-based. The conditions noted are these: HT-29, 72 h. The essentials: (§1)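 Cells seeded at 5 x 10^3/well (MCF-7) or 1 x 10^4/well (HT-29, HEK-293T) and treated after 24 h with serial dilutions (0.001-100 µM) in 1% v/v ethanol vehicle. Alamar Blue 10% v/v added at 72 h, then 3-5 h at 37 °C in the dark; fluorescence ex 530/em 590 nm. Viability relative to vehicle; IC50 from dose-response curves; mean of three experiments in triplicate.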
(Resazurin is reduced to fluorescent resorufin, in cell work by metabolically active cells.)

A short description of data set [1]: Half life of the compound in phosphate buffer at pH 9 by HPLC analysis. Format: physicochemical. The essentials: (§2)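 Compound stock was 1 mg/mL in mobile phase; 30 µL was diluted into 1 mL phosphate buffer (pH 4, 7.4 or 9) and held at 37 °C. Samples were taken at 0, 5, 30 and 60 min, then hourly to 24 h. Analysis was reverse-phase C18 HPLC with acetonitrile/water mobile phase at 1 mL/min and detection at 254 nm.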

A further data set has as its system MCF7. In words: Antiproliferative activity against human MCF7 cells assessed as reduction in cell viability after 72 hrs by alamar blue assay. The conditions noted are these: MCF7, 72 h. Format: functional, cell-based. The essentials:
as §1

Data set [2] in a line: Selectivity index, ratio of IC50 for human MCF7 cells to IC50 for human HT-29 cells assessed as reduction in cell viability after 72 hrs by alamar blue assay. Format: functional.
Data set [3] can be described thus: Half life of the compound in phosphate buffer at pH 4 by HPLC analysis. Type of data set: physicochemical. The essentials:
as §2

A short description of data set [4]: Half life of the compound in phosphate buffer at pH 7.4 by HPLC analysis. Type of data set: physicochemical. The essentials:
as §2

The target in a further data set is Tubulin (Homo sapiens) (UniProt P68371+Q9H4B7+P0DPH7+P68366+Q13509+Q71U36+P04350+Q3ZCM7+P07437+P68363+Q9BQE3+Q6PEY2+Q13885+Q9BVA1+Q9BUF5). Description: Induction of microtubule depolymerization in human MCF7 cells at 1 uM after 16 hrs by immunofluorescence staining based confocal microscopic analysis. Type of data set: cell-based.

Activity calls are given as the source filed them. No cut-off for these calls is given here.

For orientation: IC50 means the concentration at which inhibition is half-maximal. A word on the half-life: it is how long it takes for the measured level to halve. As for `COc1ccc([C@H]2[C@H](Oc3ccccc3)C(=O)N2c2cc(OC)c(OC)c(OC)c2)cc1Cl`, the values for the IC50 in the data set on HT-29 and in the data set on MCF7 were 314 nM and 430 nM, respectively. Further, the half-life in data set [1], in data set [3] and in data set [4] was more than 15 h throughout. In data set [2], the “Ratio IC50” value was found to be 1.37.

With `CC(=O)O[C@H]1C(=O)[C@@]2(C)[C@H]([C@H](OC(=O)c3ccccc3)[C@]3(O)C[C@H](OC(=O)[C@H](O)[C@@H](NC(=O)c4ccccc4)c4ccccc4)C(C)=C1C3(C)C)[C@]1(OC(C)=O)CO[C@@H]1C[C@@H]2O`, the result at Tubulin (Homo sapiens) was Active.

As for `COc1ccc([C@H]2[C@H](c3ccccc3)C(=O)N2c2cc(OC)c(OC)c(OC)c2)cc1I`, the IC50 with HT-29 was 355 nM; in the data set on MCF7, 648 nM. Besides, the half-life was 5 h in data set [1], 15 h in data set [3] and 14 h in data set [4]. Moreover, the “Ratio IC50” value in data set [2] turned out to be 1.83.
